Results: ChEMBL document CHEMBL5058577, “EUbOPEN Chemogenomics Library 2 (Multiplex)” (2022)

Test system: U2OS
Experiment: Multiplex assay against U2OS
Format: toxicity, cell-based
Details: human
How it was run: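 With compound added, live cells were imaged on a CQ1 microscope at 37°C and 5% CO2; staining with Hoechst33342, BioTracker Green Microtubule Cytoskeleton Dye, MitoTracker Red and Annexin V Alexa Fluor 680 had been done at seeding. The CellPathfinder machine-learning gating scheme split cells into Hoechst high-intensity objects or normal cells, normal cells into healthy, pyknosed or fragmented nuclei, and pyknosed cells into mitotic or apoptotic. The tubulin, mitochondrial-mass and membrane-permeability phenotypes are per cents of healthy-nucleus cells.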

[1] = 12 h, 1 µM, compound concentration 1 uM, replicate 1
[2] = 12 h, 1 µM, compound concentration 1 uM, replicate 2
[3] = 12 h, 10 µM, compound concentration 10 uM, replicate 1
[4] = 12 h, 10 µM, compound concentration 10 uM, replicate 2
[5] = 24 h, 1 µM, compound concentration 1 uM, replicate 1
[6] = 24 h, 1 µM, compound concentration 1 uM, replicate 2
[7] = 24 h, 10 µM, compound concentration 10 uM, replicate 1
[8] = 24 h, 10 µM, compound concentration 10 uM, replicate 2
[9] = 48 h, 1 µM, compound concentration 1 uM, replicate 1
[10] = 48 h, 1 µM, compound concentration 1 uM, replicate 2
[11] = 48 h, 10 µM, compound concentration 10 uM, replicate 1
[12] = 48 h, 10 µM, compound concentration 10 uM, replicate 2

## Cc1ccc(/C(=C\CN2CCCC2)c2ccccn2)cc1 [TRIPROLIDINE]
[1]
  Population Apoptotic (%): 85%
  Population Fragmented Nuclei (%): 29%
  Population Healthy Nuclei (%): 61%
  Population Hoechst High Intensity Objects (%): 2%
  Population Membrane Permeable-Phenotype (%): 4%
  Population Mitochondria Different-Phenotype (%): 2%
  Population Mitotic Cells (%): 15%
  Population Normal (%): 97%
  Population Pyknosed Nuclei (%): 8%
  Population Tubulin-Different-Phenotype (%): 1%
  Total Cell Count: 244
[2]
  Population Fragmented Nuclei (%): 18%
  Population Healthy Nuclei (%): 70%
  Population Hoechst High Intensity Objects (%): 3%
  Population Membrane Permeable-Phenotype (%): 6%
  Population Mitochondria Different-Phenotype (%): 1%
  Population Mitotic Cells (%): 14%
  Population Normal (%): 96%
  Population Pyknosed Nuclei (%): 11%
  Population Tubulin-Different-Phenotype (%): 5%
  Total Cell Count: 126
[3]
  Population Apoptotic (%): 87%
  Population Fragmented Nuclei (%): 25%
  Population Healthy Nuclei (%): 64%
  Population Hoechst High Intensity Objects (%): 3%
  Population Membrane Permeable-Phenotype (%): 29%
  Population Mitochondria Different-Phenotype (%): 23%
  Population Mitotic Cells (%): 12%
  Population Normal (%): 96%
  Population Pyknosed Nuclei (%): 9%
  Population Tubulin-Different-Phenotype (%): 24%
  Total Cell Count: 264
[4]
  Population Apoptotic (%): 75%
  Population Fragmented Nuclei (%): 15%
  Population Healthy Nuclei (%): 77%
  Population Hoechst High Intensity Objects (%): 0%
  Population Membrane Permeable-Phenotype (%): 14%
  Population Mitochondria Different-Phenotype (%): 18%
  Population Mitotic Cells (%): 25%
  Population Normal (%): 99%
  Population Pyknosed Nuclei (%): 7%
  Population Tubulin-Different-Phenotype (%): 15%
  Total Cell Count: 114
[5]
  Population Apoptotic (%): 89%
  Population Fragmented Nuclei (%): 23%
  Population Healthy Nuclei (%): 66%
  Population Hoechst High Intensity Objects (%): 1%
  Population Membrane Permeable-Phenotype (%): 4%
  Population Mitochondria Different-Phenotype (%): 3%
  Population Mitotic Cells (%): 10%
  Population Normal (%): 98%
  Population Pyknosed Nuclei (%): 9%
  Population Tubulin-Different-Phenotype (%): 2%
  Total Cell Count: 297
[6]
  Population Apoptotic (%): 81%
  Population Fragmented Nuclei (%): 20%
  Population Healthy Nuclei (%): 68%
  Population Hoechst High Intensity Objects (%): 4%
  Population Membrane Permeable-Phenotype (%): 9%
  Population Mitochondria Different-Phenotype (%): 6%
  Population Mitotic Cells (%): 18%
  Population Normal (%): 96%
  Population Pyknosed Nuclei (%): 11%
  Population Tubulin-Different-Phenotype (%): 5%
  Total Cell Count: 150
[7]
  Population Apoptotic (%): 75%
  Population Fragmented Nuclei (%): 27%
  Population Healthy Nuclei (%): 62%
  Population Hoechst High Intensity Objects (%): 2%
  Population Membrane Permeable-Phenotype (%): 12%
  Population Mitochondria Different-Phenotype (%): 15%
  Population Mitotic Cells (%): 24%
  Population Normal (%): 97%
  Population Pyknosed Nuclei (%): 10%
  Population Tubulin-Different-Phenotype (%): 8%
  Total Cell Count: 320
[8]
  Population Apoptotic (%): 78%
  Population Fragmented Nuclei (%): 19%
  Population Healthy Nuclei (%): 70%
  Population Hoechst High Intensity Objects (%): 1%
  Population Membrane Permeable-Phenotype (%): 11%
  Population Mitochondria Different-Phenotype (%): 13%
  Population Mitotic Cells (%): 21%
  Population Normal (%): 98%
  Population Pyknosed Nuclei (%): 9%
  Population Tubulin-Different-Phenotype (%): 6%
  Total Cell Count: 149
[9]
  Population Apoptotic (%): 86%
  Population Fragmented Nuclei (%): 17%
  Population Healthy Nuclei (%): 73%
  Population Hoechst High Intensity Objects (%): 2%
  Population Membrane Permeable-Phenotype (%): 3%
  Population Mitochondria Different-Phenotype (%): 3%
  Population Mitotic Cells (%): 13%
  Population Normal (%): 97%
  Population Pyknosed Nuclei (%): 9%
  Population Tubulin-Different-Phenotype (%): 3%
  Total Cell Count: 398
[10]
  Population Apoptotic (%): 76%
  Population Healthy Nuclei (%): 75%
  Population Hoechst High Intensity Objects (%): 3%
  Population Membrane Permeable-Phenotype (%): 5%
  Population Mitotic Cells (%): 23%
  Population Normal (%): 96%
  Population Pyknosed Nuclei (%): 6%
  Population Tubulin-Different-Phenotype (%): 4%
  Total Cell Count: 209
[11]
  Population Apoptotic (%): 86%
  Population Fragmented Nuclei (%): 24%
  Population Healthy Nuclei (%): 65%
  Population Hoechst High Intensity Objects (%): 2%
  Population Membrane Permeable-Phenotype (%): 11%
  Population Mitochondria Different-Phenotype (%): 8%
  Population Mitotic Cells (%): 13%
  Population Normal (%): 97%
  Population Pyknosed Nuclei (%): 9%
  Population Tubulin-Different-Phenotype (%): 7%
  Total Cell Count: 453
[12]
  Population Apoptotic (%): 89%
  Population Fragmented Nuclei (%): 15%
  Population Healthy Nuclei (%): 74%
  Population Hoechst High Intensity Objects (%): 4%
  Population Membrane Permeable-Phenotype (%): 9%
  Population Mitotic Cells (%): 10%
  Population Normal (%): 95%
  Population Tubulin-Different-Phenotype (%): 6%
  Total Cell Count: 203
